27 variants from the RNAGym collection of RNA variant scans (doi:10.1101/gad.245936.114) can be followed below.

This sample holds only a part of the variants without activity.

The labels stand for the following.
B1: tRNA (parent)
chain: CUCUCGGUAGCCAAGUUGGUUUAAGGCGCAAGACUUUAAUUUAUCACUACGAAAUCUUGAGAUCGGGCGUUCGACUCGCCCCCGGGAGAUUUUUUCCUCGAGCAA

The variants in this data set derive from B1. In words: nonsense suppression (GFP-seq) (ratio to wild type); higher = more function; SUP4oc tRNA, yeast GFP reporter sort-seq. An outline of the steps: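 Yeast carrying genome-integrated SUP4oc tRNA variants from a library with ~3% random mutations were grown in raffinose/galactose medium with 80 mg/L adenine. Each strain also carried a galactose-driven GFP ochre reporter and RFP. Cells were sorted into GFP/RFP bins, and each bin was Illumina-sequenced (phred ≥30). Nonsense suppression (GFPSEQ) is the bin median GFP/RFP, weighted by each variant's estimated cell share per bin, relative to wild-type SUP4oc; variants needed ≥100 reads and ≥30 cells.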
Turning to CUCUCGGUAGCCAAGUUGGUUCAAGGCGCCAUACUUUAAUUUAUCACUACGAAAUCUUGAGAUCGGGCGUUCGACUCGCCCGCGGGAGAUUUUUUCCUCGAGCAA, the nonsense suppression was at most 0.026.

CUCUCGGUAGCCAAGUUGGUUCAAGGCGCAAGAGUUUAAUUUAUCACUACGAAAUCUUGAGAUCGGGCGUUCGACUCGCCCCCGGGAAAUUUUUUCCUCGAGCAA: the nonsense suppression was at most 0.026.

In the case of CUCUCGGUAGCCAAGUUGGUUCAAGGCGCAAGACUUUAAUUUAUCACUACGAAAUCUUGAAAUCGGGCGUUCGACUCGUCCCCGGGAGAUUUUUUCCUCGAGCAA, the nonsense suppression was 0.197. As for CUCUCGGUAGCCAAGUUGGUUCAAGGCGCAAGACUUUAAUUUAUCACUACGAAAUCUUGAGACCGGGUGUUCGACUCGCCCCCGGGAGAUUUUUUCCUCGAGCAA, the nonsense suppression was found to be 0.0629.

As to CUCUCGGUAGCCAAGUUGGUUGAAGGCGCAUGACUUUAAUUUAUCACUACGAAAUCUUGAGAUCGGGCGUUCGACUCGCCCCCGGGAGAUUUUUUCCUCGAGCAA, the nonsense suppression was 0.0872. With CUCUCGGUAGCCAAGUUGGUUAAAGGCUCAAGACUUUAAUUUAUCACUACGAAUUCUUGAGAUCGGGCGGUCGACUCGCCCCCGGGCGAUUUUUUCCUCGAGCAA, the nonsense suppression was at most 0.026. The same measure for CUCUCGGUAGCCAAGUUGGUUAAAGGCGCAAGACUUUAAUUUAUCACUACGAAACCUUGAGAUCGGGCGUUCGACUCGCCCCCGGGAGAUUUUUUCCUCGAGCAA: 0.377; for CUCUCGGUAGCCAAGUUGGUUCAAGGCGCAAGACUUUAAUUUAUCACUACGAAAUCUUGAGAUCGGGCGUUCAACUCGCUCCCGGGAGAUUUUUUCCUCGAGCAA: 0.0265; for CUCUCGGUAGCCAAGUUGGUUCAUGGCGUGAGACUUUAAUUUAUCACUACGAAAUCUUGAGAUCGGGCGUUCGACUCGCCCCCGGGAGAUUUUUUCCUCGAGCAA: 0.0731. As to CUCUCGGUAGCCAAGUUGGUUCAAGGCGCAGGACUUUAAUUUAUCACUACGAAAUCUUGAGAUCGGGCGUUCGCCUCGCCCCCGGGAGAUUUUUUCCUCGAGCAA, the nonsense suppression was at most 0.026. As to CUCUCGGUAGCCAAGUUGGUUCACGGCGCAAGACUUUAAUUUAUCACUACGAAAUCUUGAGAUCGGGCGUUCGACUCGCCCCCGGGAGAUUUUUUCCUCGAGCAA, the nonsense suppression was 1.01.

Turning to CUCUCGGUAGCCAAGUUGGUUCAAGGCGCAAGACUUUAAUUUAUCACUACGAAAUCUUCAGAUCGGGCGUUCGACUCGCCCCCGGGAGAUUUUUUCCUCGAGCAA, the nonsense suppression is at most 0.026. With CUCUCGGUAGCCAAGUUGGUUCAAGGCGCAAGACUUUAAUUUAUCACUACGAAAUCUGGAGAUCGGGCGUUCGACUCGCCCCCGGGAGAUUUUUUCCUCGAGCAA, the nonsense suppression was at most 0.026.

With CUCUCGGUAGCCAAGUUGGUUCAAGGCGCUAGACUUUAAUUUAUCACUACGAAAUCUUGAGAUCGGGCGUUCGACUCGCCCCAGGGAGAUUUUUUCCUCGAGCAA, the nonsense suppression was at most 0.026. As for CUCUCGGUAGCCAAGUUGGUUGAAGGCGCAAGACUUUAAUUUAUCACUACGAAUUCUUGAGAUCGGGCGUUCGACUCGCCCCCGGGAUAUUUUUUCCUCGAGCAA, the nonsense suppression was at most 0.026. As to CUCUCGGUAGCCAAGUUGGUUGAAGGCGCAAGACUUUAAUUUAUCACUACGAAGUCUUGAGAUCGGGCGUUCAACUCGCCCCCGGGAGAUUUUUUCCUCGAGCAA, the nonsense suppression was at most 0.026. For the variant CUCUCGGUAGCCAAGUUGGUUCAAGGCGUAAGACUUUAAUUUAUCACUACGAAAUCUUGAAAUCGGGCGUUCGACUCGCCCCCGGGAGAUUUUUUCCUCGAGCAA, the nonsense suppression was determined as 0.386. The value for CUCUCGGUAGCCAAGUUGGUUGAAGGCGCAAGACUUUAAUUUAUCACUACGAAAUCUUGAGAUCGGGCGUUCGACUCGCCCCCGGGGGAUUUUUUCCUCGAGCAA was 0.886. Turning to CUCUCGGUAGCCAAGUUGGUUAAAGGCGCAAGACUUUAAUUUAUCACUACGAAAUCUUGACAUCGGGCGUUCGACUCGCCCCCGGGAGAUUUUUUCCUCGAGCAA, the nonsense suppression was determined as 0.203.

As to CUCUCGGUAGCCAAGUUGGUUGACGGCGCAAGACUUUAAUUUAUCACUACGAAAUCUUGAGAUCGGGCGUUCGACUCGCCCCCGGGAGAUUUUUUCCUCGAGCAA, the nonsense suppression amounted to 0.817. The same measure for CUCUCGGUAGCCAAGUUGGUUGAAGGCGUAAGACUUUAAUUUAUCACUACGAAAUCUUGAGAUCGGGCGUUCGACUCGCCCCCGGGAGAUUUUUUCCUCGAGCAA: 1.15; for CUCUCGGUAGCCAAGUUGGUUAAAGGCACAAGACUUUAAUUUAUCACUACGAAAUCUUGAGAUCGGGCGUUCGACUCGCCCCCGGGAGAUUUUUUCCUCGAGCAA: 1.14.

In the case of CUCUCGGUAGCCAAGUUGGUUCAAGGCGCAAGACUUUAAUUUAUCACUACGAAAUCUUGAGAUCGGGUGUUCGACUCGCCCCCGGGAGAUUUUUUCCUCGAGCAA, the nonsense suppression came out at 1.16. For the variant CUCUCGGUAGCCAAGUUGGUUGAAGGCGUAAAACUUUAAUUUAUCACUACGAAAUCUUGAGAUCGGGCGUUCGACUCGCCCCCGGGAGAUUUUUUCCUCGAGCAA, the nonsense suppression is at most 0.026. Regarding CUCUCGGUAGCCAAGUUGGUUCAAGGCGCAAGACUUUAAUUUAUCACUACGAAAUCUUGAUACCGGGCGUUCGACUCGCCCCCGGGAGAUUUUUUCCUCGAGCAA, the nonsense suppression worked out at 0.17.

As for CUCUCGGUAGCCAAGUUGGUUAAAGGCGCAAGACUUUAAUUUAUCACUACGAAAUCUUGAGAUCGGGCGUUCGACCCGCCCCCGGGAGAUUUUUUCCUCGAGCAA, the nonsense suppression worked out at 0.967. Regarding CUCUCGGUAGCCAAGUUGGUUAAAGGCGCAAGACUUUAAUUUAUCACUACGAAAUCUUGAGAUCGGGCGUUCGACACGCCCCCGGGAGAUUUUUUCCUCGAGCAA, the nonsense suppression worked out at 0.0747.
